For assay [1], the target named is GABA-A receptor; anion channel. In words: Inhibition of 0.6 nM [3H]flunitrazepam binding to GABA-A central benzodiazepine receptor of rat forebrain membrane. The method, boiled down: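 Rat forebrain membranes with [3H]flunitrazepam at 0.6 nM, modified Squires–Braestrup method. IC50 (nM) read from displacement curves of at least four concentrations, each in triplicate.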

Assay [2] is filed under the species Mus musculus. Description: Muscle relaxation in mice by using Pull-Up test. It is filed as functional.
For assay [3], the species on record is Mus musculus. Description: Sedative/muscle relaxant effect in mice by using Rotating-Drum test. It is filed as functional. Summed up:
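Male CD-1 mice were placed on a rotating drum (3 cm diameter, 16 rev/min) 1 h after dosing. Mean time on the drum for groups of 10 was expressed as a percentage of the control group mean.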

Assay [4] concerns Mus musculus. In words: Anticonvulsant activity in CD-1 mice with 120 mg/kg of leptazol. The format is functional. The method, boiled down:
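Male CD-1 mice challenged with leptazol at 120 mg/kg, following Everett and Richards. ED50 (mg/kg po) with 95% confidence limits by Litchfield–Wilcoxon where the doses allowed.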

The species entered for assay [5] is Rattus norvegicus. Description: Minimum Effective Dose(MED was measured by using Licking-Conflict test in rats. The format is functional. The conditions noted are these: read-out: MED. Summed up:
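Rats trained to stable suppression of drinking at tone onset. Each session had 1 min unpunished drinking, then a tone lasting through a 3-min punished period.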

The species named for assay [6] is Rattus norvegicus. Description: Minimum Effective Dose (MED) was measured using Food-Conflict test in rats. It is filed as functional. The conditions noted are these: read-out: MED. The method, boiled down: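 Male Lister rats on alternating schedule: five 4-min FI30 unpunished and 3-min FR5 punished components (food-motivated). Oral dosing, first at 50 mg/kg in four rats, then at decreasing doses if active until the minimum effective dose was reached.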

As to `CCc1c(SC)nc2nc(C(=O)c3ccccc3)cn2c1C`, the IC50 in assay [1] amounted to 12 nM. The median effective dose (ED50) in the assay filed under Mus musculus [2] is 200 mg/kg; in the assay filed under Mus musculus [3] it was 100 mg/kg; in the assay on Mus musculus [4] it was 12.5 mg/kg. Also, the minimal effective dose in the assay filed under Rattus norvegicus [5] and in the assay listed under Rattus norvegicus [6] was 2 mg/kg each time.
As for `CCc1c(OC)nc2nc(C(=O)c3ccccc3)cn2c1C` [DIVAPLON], the IC50 in assay [1] worked out at 56 nM. The ED50 in the assay filed under Mus musculus [2] was 200 mg/kg; in the assay filed under Mus musculus [3], 200 mg/kg; with Mus musculus [4] it was 21 mg/kg. Further, the minimal effective dose in the assay filed under Rattus norvegicus [5] and in the assay listed under Rattus norvegicus [6] was 2 mg/kg in each case.

The values above are taken from ChEMBL document CHEMBL1124258, “(Imidazo[1,2-a]pyrimidin-2-yl)phenylmethanones and related compounds as potential nonsedative anxiolytics” (J Med Chem, 1988).
